Consider 1 molecule from ChEMBL document CHEMBL4477190, “Marine-Derived Secondary Metabolite, Griseusrazin A, Suppresses Inflammation through Heme Oxygenase-1 Induction in Activated RAW264.7 Macrophages” (J Nat Prod, 2016).

For experiment [1], the system named is RAW264.7. Put plainly: Reduction in iNOS expression in LPS-stimulated mouse RAW264.7 cells at 5 to 40 uM pre-treated for 6 hrs prior to LPS-challenge measured after 24 hrs by western blot analysis. Type of experiment: functional, cell-based. An outline of the steps:
(§1)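 RAW264.7 macrophages pretreated 6 h with compound, then stimulated 24 h with LPS (500 ng/mL). Nitrite in conditioned medium measured. PGE2 measured by commercial kit. iNOS and COX-2 read by Western blot in RIPA lysates (25 mM Tris-HCl pH 7.6, 150 mM NaCl, 1% NP-40, 1% deoxycholate, 0.1% SDS). Mean ± SD of three experiments.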
A general note: Immunoblotting shows a protein as a band on a membrane.

In experiment [2] the test system is RAW264.7. Put plainly: Reduction in COX2 expression in LPS-stimulated mouse RAW264.7 cells at 5 to 40 uM pre-treated for 6 hrs prior to LPS-challenge measured after 24 hrs by western blot analysis. Type of experiment: functional, cell-based. An outline of the steps: as §1
The test system of experiment [3] is RAW264.7. Nature of the experiment: Reduction in IL6 production in LPS-stimulated mouse RAW264.7 cells at 20 and 40 uM pre-treated for 6 hrs prior to LPS-challenge measured after 24 hrs. Type of experiment: functional, cell-based. An outline of the steps: (§2)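 RAW264.7 macrophages pretreated 6 h with compound, then given LPS (500 ng/mL) for 24 h. TNF-α, IL-1β and IL-6 protein measured by commercial kit (R&D Systems). mRNA levels measured by real-time PCR. Mean ± SD of three experiments; one-way ANOVA with Newman−Keuls test.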

Experiment [4] deals with RAW264.7. Put plainly: Antiinflammatory activity in LPS-stimulated mouse RAW264.7 cells assessed as reduction in TNF-alpha production at 20 and 40 uM pre-treated for 6 hrs prior to LPS-challenge measured after 24 hrs iin presence of HO-1 competitive inhibitor SnPP. Type of experiment: functional, cell-based. An outline of the steps:
(§3)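 RAW264.7 cells pretreated 6 h with compound (40 μM), with or without SnPP (50 μM), then stimulated 24 h with LPS (500 ng/mL). Nitrite in conditioned medium measured. PGE2, TNF-α, IL-1β and IL-6 measured by commercial kit (R&D Systems). iNOS and COX-2 read by Western blot. Mean ± SD of three experiments; one-way ANOVA with Newman−Keuls test.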

Experiment [5] addresses T1, Nuclear factor erythroid 2-related factor 2 (Mus musculus) (UniProt Q60795).
T1 sequence (whole entry): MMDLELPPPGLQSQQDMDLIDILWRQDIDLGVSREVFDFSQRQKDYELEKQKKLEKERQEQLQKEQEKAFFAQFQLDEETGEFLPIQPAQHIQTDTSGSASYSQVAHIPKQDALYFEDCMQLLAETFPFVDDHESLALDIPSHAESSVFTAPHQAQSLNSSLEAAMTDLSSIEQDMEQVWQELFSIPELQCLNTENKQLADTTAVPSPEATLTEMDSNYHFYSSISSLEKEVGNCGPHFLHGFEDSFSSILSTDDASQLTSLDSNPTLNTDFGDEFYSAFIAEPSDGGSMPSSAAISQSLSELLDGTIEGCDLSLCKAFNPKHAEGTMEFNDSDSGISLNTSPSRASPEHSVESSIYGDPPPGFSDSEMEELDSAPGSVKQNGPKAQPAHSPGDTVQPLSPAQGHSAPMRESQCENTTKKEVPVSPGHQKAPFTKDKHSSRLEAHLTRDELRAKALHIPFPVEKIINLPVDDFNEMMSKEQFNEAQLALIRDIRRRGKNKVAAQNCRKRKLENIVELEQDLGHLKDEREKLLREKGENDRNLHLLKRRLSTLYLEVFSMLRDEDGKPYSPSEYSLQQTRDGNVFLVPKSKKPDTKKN
Put plainly: Increase in nuclear Nrf2 translocation in LPS-stimulated mouse RAW264.7 cells assessed as nuclear Nrf2 level at 20 and 40 uM measured up to 120 mins by Western blot analysis. The experiment is classed as cell-based. An outline of the steps:
(§4)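 Cells exposed to compound at 40 μM for 0–120 min in 20 min steps. Nuclei separated from cytosol with PER-Mammalian Protein Extraction buffer plus protease inhibitor cocktail and 1 mM PMSF. Nuclear and cytoplasmic Nrf2 read by Western blot. Representative blots from three independent experiments.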

In experiment [6] the test system is RAW264.7. Put plainly: Antiinflammatory activity in LPS-stimulated mouse RAW264.7 cells assessed as reduction in IL6 production at 20 and 40 uM pre-treated for 6 hrs prior to LPS-challenge measured after 24 hrs in presence of HO-1 competitive inhibitor SnPP. The experiment is classed as functional, cell-based. Put shortly: as §3
Experiment [7] addresses T1, Nuclear factor erythroid 2-related factor 2 (Mus musculus). Nature of the experiment: Activation of Nrf2 in LPS-stimulated mouse RAW264.7 cells assessed as induction of HO-1 protein expression at 5 to 40 uM pre-treated for 6 hrs prior to LPS-challenge measured after 12 hrs by western blot analysis. The experiment is classed as cell-based. An outline of the steps: (§5)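 RAW264.7 macrophages incubated 12 h with compound (5−40 μM). HO-1 mRNA measured, and HO-1 protein by Western blot. Mean ± SD of three experiments; representative blots from three independent experiments.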

In experiment [8] the test system is RAW264.7. Put plainly: Reduction in IL6 mRNA expression in LPS-stimulated mouse RAW264.7 cells at 20 and 40 uM pre-treated for 6 hrs prior to LPS-challenge measured after 24 hrs by real-time PCR analysis. The experiment is classed as functional, cell-based. An outline of the steps: as §2
In general terms: Quantitative PCR measures a nucleic acid by following its amplification.

For experiment [9], the system named is RAW264.7. Put plainly: Reduction in iNOS expression in LPS-stimulated mouse RAW264.7 cells at 5 to 40 uM pre-treated for 6 hrs prior to LPS-challenge measured after 24 hrs by western blot analysis in presence of HO-1 competitive inhibitor SnPP by western blot analysis. Type of experiment: functional, cell-based. Put shortly: as §3
The subject of experiment [10] is RAW264.7. Nature of the experiment: Antiinflammatory activity in LPS-stimulated mouse RAW264.7 cells assessed as reduction in PGE2 production at 5 to 40 uM pre-treated for 6 hrs prior to LPS-challenge measured after 24 hrs in presence of HO-1 competitive inhibitor SnPP.
Experiment [11] has as its system RAW264.7. Nature of the experiment: Reduction in TNF-alpha production in LPS-stimulated mouse RAW264.7 cells at 20 and 40 uM pre-treated for 6 hrs prior to LPS-challenge measured after 24 hrs. Type of experiment: functional, cell-based. Put shortly: as §2
For experiment [12], the system named is RAW264.7. Put plainly: Antiinflammatory activity in LPS-stimulated mouse RAW264.7 cells assessed as reduction in IL-1beta production at 20 and 40 uM pre-treated for 6 hrs prior to LPS-challenge measured after 24 hrs in presence of competitive inhibitor of HO-1 SnPP. The experiment is classed as functional, cell-based. An outline of the steps:
as §3

Experiment [13] relates to RAW264.7. Nature of the experiment: Inhibition of LPS-stimulated NF-kappaB p50 nuclear translocation in mouse RAW264.7 cells at 20 and 40 uM pre-treated for 6 hrs prior to LPS-challenge measured after 30 mins by western blot analysis. The experiment is classed as cell-based. An outline of the steps: (§6)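 Cells pretreated 6 h with compound, then stimulated 30 min with LPS (500 ng/mL). Nuclear fractions probed by Western blot for p50 and p65. NF-κB DNA binding in nuclear extracts measured by TransAM ELISA kit. Mean ± SD of three experiments.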

Experiment [14] deals with Transcription factor p65 (Mus musculus) (UniProt Q04207). Nature of the experiment: Inhibition of LPS-stimulated NF-kappaB p65 nuclear translocation in mouse RAW264.7 cells at 20 and 40 uM pre-treated for 6 hrs prior to LPS-challenge measured after 30 mins by western blot analysis. Type of experiment: cell-based. Put shortly: as §6
Chain of Transcription factor p65 (Mus musculus) (Q04207 whole entry): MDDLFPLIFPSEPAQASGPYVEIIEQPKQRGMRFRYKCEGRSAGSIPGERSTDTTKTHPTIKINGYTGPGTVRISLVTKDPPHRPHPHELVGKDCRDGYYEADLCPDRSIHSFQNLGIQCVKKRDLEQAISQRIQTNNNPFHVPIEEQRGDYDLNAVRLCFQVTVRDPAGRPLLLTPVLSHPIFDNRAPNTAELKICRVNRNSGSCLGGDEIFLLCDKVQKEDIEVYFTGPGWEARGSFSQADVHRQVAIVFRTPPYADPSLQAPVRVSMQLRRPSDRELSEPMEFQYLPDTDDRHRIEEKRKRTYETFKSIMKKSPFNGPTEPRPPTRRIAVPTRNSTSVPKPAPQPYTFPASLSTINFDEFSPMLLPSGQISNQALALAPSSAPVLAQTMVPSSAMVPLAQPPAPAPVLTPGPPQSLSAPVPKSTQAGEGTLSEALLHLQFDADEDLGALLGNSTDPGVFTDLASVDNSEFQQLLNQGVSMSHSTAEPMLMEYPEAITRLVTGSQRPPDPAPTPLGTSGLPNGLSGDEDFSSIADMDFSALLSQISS
In experiment [15] the target is T1, Nuclear factor erythroid 2-related factor 2 (Mus musculus). Put plainly: Increase in nuclear Nrf2 translocation in LPS-stimulated mouse RAW264.7 cells assessed as cytosolic Nrf2 level at 20 and 40 uM measured up to 120 mins by Western blot analysis. The experiment is classed as cell-based. An outline of the steps:
as §4

Experiment [16] has the same target. Nature of the experiment: Activation of Nrf2 in LPS-stimulated mouse RAW264.7 cells assessed as induction of HO-1 mRNA expression at 5 to 40 uM pre-treated for 6 hrs prior to LPS-challenge measured after 12 hrs. Type of experiment: cell-based. An outline of the steps:
as §5

For experiment [17], the system named is RAW264.7. Put plainly: Reduction in IL-1beta mRNA expression in LPS-stimulated mouse RAW264.7 cells at 20 and 40 uM pre-treated for 6 hrs prior to LPS-challenge measured after 24 hrs by real-time PCR analysis. Type of experiment: functional, cell-based. Put shortly:
as §2

The subject of experiment [18] is RAW264.7. Nature of the experiment: Antiinflammatory activity in LPS-stimulated mouse RAW264.7 cells assessed as reduction in PGE2 production at 5 to 40 uM pre-treated for 6 hrs prior to LPS-challenge measured after 24 hrs. Type of experiment: functional, cell-based. An outline of the steps:
as §1

Experiment [19] concerns the target Transcription factor p65 (Mus musculus) (UniProt Q04207). Put plainly: Inhibition of LPS-stimulated DNA binding activity of NF-kappaB p65 in mouse RAW264.7 cells assessed as at 20 and 40 uM pre-treated for 6 hrs prior to LPS-challenge measured after 30 mins by ELISA method. Type of experiment: cell-based. An outline of the steps: as §6
(In general: In an ELISA, binding on a coated surface is turned into a signal by an enzyme label.)

In experiment [20] the test system is RAW264.7. Nature of the experiment: Reduction in IL-1beta production in LPS-stimulated mouse RAW264.7 cells at 20 and 40 uM pre-treated for 6 hrs prior to LPS-challenge measured after 24 hrs. The experiment is classed as functional, cell-based. Put shortly: as §2
Experiment [21] deals with RAW264.7. Put plainly: Reduction in COX2 expression in LPS-stimulated mouse RAW264.7 cells at 5 to 40 uM pre-treated for 6 hrs prior to LPS-challenge measured after 24 hrs by western blot analysis in presence of HO-1 competitive inhibitor SnPP by western blot analysis. The experiment is classed as functional, cell-based. Put shortly: as §3
For experiment [22], the system named is RAW264.7. Nature of the experiment: Reduction in TNF-alpha mRNA expression in LPS-stimulated mouse RAW264.7 cells at 20 and 40 uM pre-treated for 6 hrs prior to LPS-challenge measured after 24 hrs by real-time PCR analysis. The experiment is classed as functional, cell-based. Put shortly:
as §2

The subject of experiment [23] is RAW264.7. Put plainly: Antiinflammatory activity in LPS-stimulated mouse RAW264.7 cells assessed as reduction in nitrite production at 5 to 40 uM pre-treated for 6 hrs prior to LPS-challenge measured after 24 hrs in presence of HO-1 competitive inhibitor SnPP by Griess reaction.
Experiment [24] relates to RAW264.7. Put plainly: Antiinflammatory activity in LPS-stimulated mouse RAW264.7 cells assessed as reduction in nitrite production at 5 to 40 uM pre-treated for 6 hrs prior to LPS-challenge measured after 24 hrs by Griess reaction. The experiment is classed as functional, cell-based. Put shortly:
as §1

Calls of active or inactive are those of the source. The calls are words filed in the database; no cut-off is given here.

Take `Cc1nc(Cc2ccc(N(C)C=O)cc2)c(C)nc1Cc1ccc(N(C)C=O)cc1`: the Activity result in experiment [1], in experiment [2], in experiment [3], in experiment [8], in experiment [11] and in [17] was “Dose-dependent effect” in each case. The Activity result in experiment [18], in experiment [20], in experiment [22] and in experiment [24] was “Dose-dependent effect” each time. The outcome in experiment [4], in experiment [6], in experiment [9], in experiment [10], in [12] and in experiment [21] was inactive. Also, the result in experiment [23] was inactive. Also, the result in experiment [5], in [7], in [15] and in experiment [16] was Active. The inhibition entry in experiment [13], in experiment [14] and in experiment [19] was “Active” throughout.
